Experiments:
[1] = folding enthalpy; higher = less favourable; fluorescence melt of hairpins on a sequencing array, two-state fit; conditions: sodium 0.088 M
How it was run: (§1)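 Cy3 signals were normalised both to pre-quench Cy3 and to control constructs. They came from library hairpins carrying annealed Cy3 and quencher oligos on a sequenced MiSeq flow cell, imaged in 50 mM Na-HEPES pH 8.0, 25 mM NaCl, in 2.5 °C steps up to 60 °C. Bootstrapped two-state fits gave melting temperature and folding enthalpy, and four replicates were combined by inverse variance. Fitted temperatures were then raised by 9.35 °C to match UV melts.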

[2] = melting temperature; fluorescence melt of hairpins on a sequencing array, two-state fit, raised by 9.35 °C to match UV melts; conditions: sodium 0.088 M
How it was run: as §1

Sequence | folding enthalpy [1] | Tm [2]
GCTTCGGCGAAAGCCAGC (((..(((....)))))) | -10.3 kcal/mol | 40.2 °C
GCTTCGGGAAACTGAAGC (((((.(....).))))) | -41.3 kcal/mol | 53.2 °C
GCTTCGGGAAACTGGAGC (((.(.(....).).))) | -32.7 kcal/mol | 39.1 °C
GCTTCTCCGAAAGGAAGC (((..(((....)))))) | -24.2 kcal/mol | 45.3 °C
GCTTCTGCGAAAGCAAGC (((..(((....)))))) | -9.99 kcal/mol | 38.3 °C
GCTTCTGGAAACAGAGGC ((.((((....)))).)) | -33 kcal/mol | 48.3 °C
GCTTGACGAAAGTCCAGC (((.(((....))).))) | -26.6 kcal/mol | 49.9 °C
GCTTGAGGAAACCCAAGC (((((.(....).))))) | -37 kcal/mol | 46 °C
GCTTGAGGAAACTTAAGC ((((.((....)).)))) | -26.4 kcal/mol | 39.7 °C
GCTTGCCGAAAGGCAGC (((.(((....)))))) | -14.4 kcal/mol | 60.1 °C
GCTTGCCGAAAGGCTAGC (((.(((....))).))) | -27.8 kcal/mol | 64.4 °C
GCTTGCGAAAGCACAGC ((((((....))).))) | -20.1 kcal/mol | 50.5 °C
GCTTGCGAAAGCACGAGC ((((((....)))..))) | -15.9 kcal/mol | 46.9 °C
GCTTGCGAAAGCATAAGC ((((((....)))..))) | -19.4 kcal/mol | 47.9 °C
GCTTGCGAAAGCATCAGC ((((((....)))..))) | -11.8 kcal/mol | 37.1 °C
GCTTGCGGAAACGCGAGC (((.(((....))).))) | -29.3 kcal/mol | 64 °C
GCTTGCGGAAACGTAAGC ((((.((....)).)))) | -35.1 kcal/mol | 52.5 °C
GCTTGCGGAAACGTGAGC (((..((....))..))) | -31.5 kcal/mol | 46.5 °C
GCTTGGCCGAAAGGCAGC (((..(((....)))))) | -14.4 kcal/mol | 46.9 °C
GCTTGGCGAAAGCAACGC ((.(.((....)).).)) | -10.5 kcal/mol | 33.5 °C
GCTTGGCGAAAGCAATGC ((.(.((....)).).)) | -12.8 kcal/mol | 38.4 °C
GCTTGGCGAAAGCCCGGC ((..(((....)))..)) | -14.4 kcal/mol | 45.4 °C
GCTTGGCGAAAGCTTAGC (((..((....))..))) | -16.9 kcal/mol | 53.4 °C

Sequence | folding enthalpy [1] | Tm [2]
GCTTGGGGAAACCCAAGC (((((((....))))))) | -43.6 kcal/mol | 68.3 °C
GCTTGGGGAAACCCAGGC ((.((((....)))).)) | -36.8 kcal/mol | 52.4 °C
GCTTGGGGAAACTCGAGC (((.(.(....).).))) | -31.3 kcal/mol | 36.9 °C
GCTTGTCGAAAGACTAGC (((.(((....))).))) | -34 kcal/mol | 53.9 °C
GCTTGTGGAAACACGAGC (((.(((....))).))) | -37.8 kcal/mol | 54.5 °C
GCTTGTGGAAACGCAAGC (((((.(....).))))) | -39.5 kcal/mol | 55.6 °C
GCTTTAACGAAAGTTAGC (((..(((....)))))) | -18.8 kcal/mol | 31.9 °C
GCTTTAGGAAACTAGAGC (((.(((....))).))) | -31.9 kcal/mol | 35.4 °C
GCTTTCCGAAAGGAGAGC (((.(((....))).))) | -38.7 kcal/mol | 54.8 °C
GCTTTCGAAAGAAAAAGC ((((((....)))..))) | -26.6 kcal/mol | 36 °C
GCTTTCGAAAGAACAAGC ((((((....)))..))) | -24.3 kcal/mol | 31.8 °C
GCTTTCGAAAGAAGTAGC ((((((....)))..))) | -23 kcal/mol | 34 °C
GCTTTCGAAAGAATAAGC ((((((....)))..))) | -21.6 kcal/mol | 33.4 °C
GCTTTCGGAAACGAAGGC ((.((((....)))).)) | -35.3 kcal/mol | 50.9 °C
GCTTTGCGAAAGCAACGC ((.((((....)))).)) | -20.8 kcal/mol | 55.9 °C
GCTTTGCGAAAGCAGGGC ((..(((....)))..)) | -20.1 kcal/mol | 47 °C
GCTTTGCGAAAGCCACGC ((.(.((....)).).)) | -10.4 kcal/mol | 37 °C
GCTTTGCGAAAGCCAGGC ((.(.((....)).).)) | -10.2 kcal/mol | 38.3 °C
GCTTTGCGAAAGCCGAGC (((..((....))..))) | -16 kcal/mol | 41.9 °C
GCTTTGCGAAAGCCTAGC (((..((....))..))) | -13 kcal/mol | 41.1 °C
GCTTTGCGAAAGCGAGGC ((.(.((....)).).)) | -17.1 kcal/mol | 49.7 °C
GCTTTGGGAAACCGAAGC ((((.((....)).)))) | -39.5 kcal/mol | 52.5 °C

Reference: the array DNA melting data of Ke et al. (doi:10.1101/2024.01.08.574731)
